Measurements taken from ChEMBL document CHEMBL4350999, “Enhanced tumor retention of NTSR1-targeted agents by employing a hydrophilic cysteine cathepsin inhibitor” (Eur J Med Chem, 2019).

Assays:
[1] = Drug uptake in muscle of SCID mouse xenografted with human HT-29 cells at 0.37 MBq/mouse, iv measured at 4 hrs using 177Lu labelled compound by gamma counter analysis; assay type: ADME, organism-based, Muscle tissue; settings: in vivo
In short: (§1)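 Female SCID mice (5 weeks) bore s.c. flank xenografts of HT-29 cells (5 × 10^6 in Matrigel), used at about 80 mm3 (two weeks) and randomized. Each mouse received 10 μCi (0.37 MBq) of HPLC-purified 177Lu-conjugate via tail vein. Tissues were excised, weighed and gamma-counted, expressed as %ID/g; mean ± SD, n = 5.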

[2] = Drug uptake in stomach of SCID mouse xenografted with human HT-29 cells at 0.37 MBq/mouse, iv measured at 4 hrs using 177Lu labelled compound by gamma counter analysis; assay type: ADME, organism-based; settings: in vivo
In short: (§2)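 Female SCID mice (5 weeks old) received s.c. flank HT-29 cells (5 × 10^6 in Matrigel). At ~80 mm3, two weeks later, mice were randomized and given 10 μCi (0.37 MBq) of purified 177Lu conjugate i.v. by tail vein. Mice were killed at 4, 24 or 72 h. Tissues were weighed and gamma counted as %ID/g, mean ± SD, n = 5. Tumor-to-tissue ratios were calculated.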

[3] = Drug uptake in kidney of SCID mouse xenografted with human HT-29 cells at 0.37 MBq/mouse, iv measured at 4 hrs using 177Lu labelled compound by gamma counter analysis; assay type: ADME, organism-based; settings: in vivo; in short: as §1
[4] = Drug excretion in SCID mouse xenografted with human HT-29 cells at 0.37 MBq/mouse, iv measured at 4 hrs using 177Lu labelled compound by gamma counter analysis; assay type: ADME, organism-based; settings: in vivo
In short: (§3)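 Female SCID mice bearing s.c. flank HT-29 xenografts (5 × 10^6 cells in Matrigel, ~80 mm3). Given 10 μCi (0.37 MBq) 177Lu conjugate i.v. by tail vein; groups sacrificed at 4, 24, 72 h. Tissues weighed and gamma-counted as %ID/g, excretion as %ID; n = 5, mean ± SD. Blocking arms: colchicine 1 mg/kg i.p. beforehand, or D-lysine 40 mg/kg co-injected.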

[5] = Drug uptake in lung of SCID mouse xenografted with human HT-29 cells at 0.37 MBq/mouse, iv measured at 24 hrs using 177Lu labelled compound by gamma counter analysis; assay type: ADME, organism-based; settings: in vivo; in short: as §1
[6] = Drug uptake in bone of SCID mouse xenografted with human HT-29 cells at 0.37 MBq/mouse, iv measured at 72 hrs using 177Lu labelled compound by gamma counter analysis; assay type: ADME, organism-based, Bone element; settings: in vivo; in short: as §1
[7] = Drug uptake in stomach of SCID mouse xenografted with human HT-29 cells at 0.37 MBq/mouse, iv measured at 72 hrs using 177Lu labelled compound by gamma counter analysis; assay type: ADME, organism-based; settings: in vivo; in short: as §2
[8] = Drug uptake in large intestine of SCID mouse xenografted with human HT-29 cells at 0.37 MBq/mouse, iv measured at 72 hrs using 177Lu labelled compound by gamma counter analysis; assay type: ADME, organism-based; settings: in vivo; in short: as §1
[9] = Drug uptake in stomach of SCID mouse xenografted with human HT-29 cells at 0.37 MBq/mouse, iv measured at 24 hrs using 177Lu labelled compound by gamma counter analysis; assay type: ADME, organism-based; settings: in vivo; in short: as §2
[10] = Drug uptake in brain of SCID mouse xenografted with human HT-29 cells at 0.37 MBq/mouse, iv measured at 24 hrs using 177Lu labelled compound by gamma counter analysis; assay type: ADME, organism-based; settings: in vivo; in short: as §1
[11] = Drug retention in tumor of mouse xenografted with human HT-29 cells assessed as conjugate adduct formation at 29.6 MBq measured after 72 hrs using 177Lu labelled compound by SDS-PAGE analysis; assay type: ADME, tissue-based, Neoplasm; settings: in vivo
In short: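 HT-29 xenograft mice given 800 μCi (29.6 MBq) 177Lu conjugate i.v. and killed at 72 h. Tumor, liver and kidney homogenized in RIPA with protease inhibitor and supernatants run on SDS-PAGE autoradiography. Other supernatant aliquots filtered through 10 kDa MWCO devices to give the % macromolecule-associated radioactivity; n = 3.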

[12] = Drug uptake in large intestine of SCID mouse xenografted with human HT-29 cells at 0.37 MBq/mouse, iv measured at 4 hrs using 177Lu labelled compound by gamma counter analysis; assay type: ADME, organism-based; settings: in vivo; in short: as §1
[13] = Drug uptake in lung of SCID mouse xenografted with human HT-29 cells at 0.37 MBq/mouse, iv measured at 72 hrs using 177Lu labelled compound by gamma counter analysis; assay type: ADME, organism-based; settings: in vivo; in short: as §1
[14] = Drug uptake in small intestine of SCID mouse xenografted with human HT-29 cells at 0.37 MBq/mouse, iv measured at 4 hrs using 177Lu labelled compound by gamma counter analysis; assay type: ADME, organism-based; settings: in vivo; in short: as §1
[15] = Drug uptake in membrane of human HT-29 cells measured after 240 mins using 177Lu labelled compound by gamma counter method relative to control; assay type: ADME, cell-based; settings: ht-29, 4 h
In short: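 HT-29 cells (~1 × 10^6 in 1 mL medium) were incubated with 177Lu-conjugate (100,000 cpm) at 37 °C and sampled at 15–240 min. After medium washes, surface-bound activity was stripped with pH 2.8 glycine-HCl/NaCl buffer, and the internalized fraction was taken from the 1% SDS lysate. Fractions were gamma-counted as % of total added activity; mean ± SD, n = 3.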

[16] = Drug uptake in bone of SCID mouse xenografted with human HT-29 cells at 0.37 MBq/mouse, iv measured at 4 hrs using 177Lu labelled compound by gamma counter analysis; assay type: ADME, organism-based, Bone element; settings: in vivo; in short: as §1
[17] = Drug uptake in liver of SCID mouse xenografted with human HT-29 cells at 0.37 MBq/mouse, iv measured at 4 hrs using 177Lu labelled compound by gamma counter analysis; assay type: ADME, organism-based; settings: in vivo; in short: as §1
[18] = Drug uptake in liver of SCID mouse xenografted with human HT-29 cells at 0.37 MBq/mouse, iv measured at 24 hrs using 177Lu labelled compound by gamma counter analysis; assay type: ADME, organism-based; settings: in vivo; in short: as §1
[19] = Drug uptake in liver of SCID mouse xenografted with human HT-29 cells at 0.37 MBq/mouse, iv measured at 72 hrs using 177Lu labelled compound by gamma counter analysis; assay type: ADME, organism-based; settings: in vivo; in short: as §1
[20] = Drug uptake in pancreas of SCID mouse xenografted with human HT-29 cells at 0.37 MBq/mouse, iv measured at 4 hrs using 177Lu labelled compound by gamma counter analysis; assay type: ADME, organism-based; settings: in vivo; in short: as §1
[21] = Drug uptake in blood of SCID mouse xenografted with human HT-29 cells at 0.37 MBq/mouse, iv measured at 24 hrs using 177Lu labelled compound by gamma counter analysis; assay type: ADME, organism-based; settings: in vivo; in short: as §3
[22] = Ratio of drug uptake in SCID mouse xenograted with human HT-29 cells assessed as tumour retention to drug uptake in liver of SCID mouse xenografted with human HT-29 cells measured after 24 hrs using 177Lu labelled compound; assay type: ADME, tissue-based, Tumor/Liver; in short: as §2
[23] = Ratio of drug uptake in SCID mouse xenograted with human HT-29 cells assessed as tumour retention to drug uptake in spleen of SCID mouse xenografted with human HT-29 cells measured after 4 hrs using 177Lu labelled compound; assay type: ADME, tissue-based, Tumor/Spleen; in short: as §2
[24] = Ratio of drug uptake in SCID mouse xenograted with human HT-29 cells assessed as tumour retention to drug uptake in kidney of SCID mouse xenografted with human HT-29 cells measured after 72 hrs using 177Lu labelled compound; assay type: ADME, tissue-based, Tumor/Kidney; in short: as §2
[25] = Ratio of drug uptake in SCID mouse xenograted with human HT-29 cells assessed as tumour retention to drug uptake in pancreas of SCID mouse xenografted with human HT-29 cells measured after 24 hrs using 177Lu labelled compound; assay type: ADME, tissue-based, Tumor/Pancreas; in short: as §2

| Structure (SMILES) | Drug uptake [1] [% ID/g] | Drug uptake [2] [% ID/g] | Drug uptake [3] [% ID/g] | Drug excretion [4] [%ID] | Drug uptake [5] [% ID/g] | Drug uptake [6] [% ID/g] | Drug uptake [7] [% ID/g] | Drug uptake [8] [% ID/g] | Drug uptake [9] [% ID/g] | Drug uptake [10] [% ID/g] | Drug uptake [12] [% ID/g] | Drug uptake [13] [% ID/g] | Drug uptake [14] [% ID/g] | Drug uptake [15] | Drug uptake [16] [% ID/g] | Drug uptake [17] [% ID/g] | Drug uptake [18] [% ID/g] | Drug uptake [19] [% ID/g] | Drug uptake [20] [% ID/g] | Drug uptake [21] [% ID/g] | further results |
| --- | --- | --- | --- | --- | --- | --- | --- | --- | --- | --- | --- | --- | --- | --- | --- | --- | --- | --- | --- | --- | --- |
| Cc1cc(O)cc(C)c1C[C@H](NC(=O)[C@@H]1CCCN1C(=O)[C@H](CCCNC(=N)N)NC(=O)[C@H](CCCNC(=N)N)N(C)C(=O)[C@@H]1CCCN1C(=O)[C@H](CCCCN)NC(=O)[C@@H](CO)NC(=O)[C@@H](CO)NC(=O)[C@@H](CO)NC(=O)[C@H](Cc1cn(CCNC(=O)[C@H](CCCNC(=N)N)NC(=O)[C@H](CC(C)C)NC(=O)CCC(=O)O)nn1)NC(=O)CN1CCN(CC(=O)O)CCN(CC(=O)O)CCN(CC(=O)O)CC1)C(=O)N[C@H](C(=O)N[C@@H](CC(C)C)C(=O)O)C(C)(C)C | 0.04 | 0.27 | 57 | 75 | 0.25 | 0.12 | 0.08 | 0.36 | 0.15 | 0.01 | 1 | 0.24 | 2.9 | Not Active | 0.18 | 0.42 | 0.4 | 0.26 | 0.12 | – | Drug uptake [11]: Not Active |
| Cc1cc(O)cc(C)c1C[C@H](NC(=O)[C@@H]1CCCN1C(=O)[C@H](CCCNC(=N)N)NC(=O)[C@H](CCCNC(=N)N)N(C)C(=O)[C@@H]1CCCN1C(=O)[C@H](CCCCN)NC(=O)[C@@H](CO)NC(=O)[C@@H](CO)NC(=O)[C@@H](CO)NC(=O)[C@H](Cc1cn(CC(=O)N[C@H](CO)C(=O)N[C@H](CO)C(=O)N[C@H](CO)C(=O)NCC(=O)NCCCC[C@H](NC(=O)[C@H](Cc2ccccc2)NC(=O)OCc2ccccc2)C(=O)NCCc2ccccc2)nn1)NC(=O)CN1CCN(CC(=O)O)CCN(CC(=O)O)CCN(CC(=O)O)CC1)C(=O)N[C@H](C(=O)N[C@@H](CC(C)C)C(=O)O)C(C)(C)C | 0.44 | 1.6 | 64 | 36.6 | 2.2 | 1 | 0.51 | 1.62 | 0.9 | 0.04 | 4 | 1.2 | 7.6 | – | 2.6 | 9.2 | 8.3 | 5.3 | 0.84 | 0.14 | – |
| Cc1cc(C)c(C(=O)OCC(=O)[C@H](CCCCNC(=O)CNC(=O)[C@@H](CO)NC(=O)[C@@H](CO)NC(=O)[C@@H](CO)NC(=O)Cn2cc(C[C@H](NC(=O)CN3CCN(CC(=O)O)CCN(CC(=O)O)CCN(CC(=O)O)CC3)C(=O)N[C@H](CO)C(=O)N[C@H](CO)C(=O)N[C@H](CO)C(=O)N[C@@H](CCCCN)C(=O)N3CCC[C@H]3C(=O)N(C)[C@@H](CCCNC(=N)N)C(=O)N[C@@H](CCCNC(=N)N)C(=O)N3CCC[C@H]3C(=O)N[C@@H](Cc3c(C)cc(O)cc3C)C(=O)N[C@H](C(=O)N[C@@H](CC(C)C)C(=O)O)C(C)(C)C)nn2)NC(=O)[C@H](Cc2ccccc2)NC(=O)OCc2ccccc2)c(C)c1 | 0.53 | 1.7 | 58.2 | 16.6 | 6 | 1.1 | 0.8 | 1.6 | 0.9 | 0.04 | 2.9 | 5 | 6.1 | 2% | 1.6 | 38.6 | 26 | 11 | 0.89 | 0.17 | Ratio [22]: 0.5; Ratio [23]: 0.5; Ratio [24]: 0.09; Ratio [25]: 17 |
| Cc1cc(O)cc(C)c1C[C@H](NC(=O)[C@@H]1CCCN1C(=O)[C@H](CCCNC(=N)N)NC(=O)[C@H](CCCNC(=N)N)N(C)C(=O)[C@@H]1CCCN1C(=O)[C@H](CCCCN)NC(=O)[C@@H](CO)NC(=O)[C@@H](CO)NC(=O)[C@@H](CO)NC(=O)[C@H](Cc1cn(CCNC(=O)[C@H](CCCNC(=N)N)NC(=O)[C@H](CC(C)C)NC(=O)C2OC2C(=O)O)nn1)NC(=O)CN1CCN(CC(=O)O)CCN(CC(=O)O)CCN(CC(=O)O)CC1)C(=O)N[C@H](C(=O)N[C@@H](CC(C)C)C(=O)O)C(C)(C)C (stereo partly drawn) | 0.09 | 0.34 | 67 | 70 | 0.45 | 0.6 | 0.21 | 0.73 | 0.33 | 0.02 | 1.2 | 0.3 | 3.5 | Not Active | 0.8 | 0.78 | 0.73 | 0.67 | 0.19 | 0.01 | Ratio [22]: 8.5; Ratio [23]: 5; Ratio [24]: 0.09; Ratio [25]: 36; Drug uptake [11]: Active |
